ChEMBL document CHEMBL1157476, “A novel class of cycloalkano[b]pyridines as potent and orally active opioid receptor-like 1 antagonists with minimal binding affinity to the hERG K+ channel” (J Med Chem, 2008)
Active and inactive are the calls of the source. The calls are words filed in the database; no cut-off is given here.

Experiments:
[1] = target: T1, Nociceptin receptor (Homo sapiens, UniProt P41146); assay: Displacement of [125I][Tyr14]nociceptin from human ORL1 expressed in CHO cells; assay type: cell-based
T1 sequence (P41146 whole entry): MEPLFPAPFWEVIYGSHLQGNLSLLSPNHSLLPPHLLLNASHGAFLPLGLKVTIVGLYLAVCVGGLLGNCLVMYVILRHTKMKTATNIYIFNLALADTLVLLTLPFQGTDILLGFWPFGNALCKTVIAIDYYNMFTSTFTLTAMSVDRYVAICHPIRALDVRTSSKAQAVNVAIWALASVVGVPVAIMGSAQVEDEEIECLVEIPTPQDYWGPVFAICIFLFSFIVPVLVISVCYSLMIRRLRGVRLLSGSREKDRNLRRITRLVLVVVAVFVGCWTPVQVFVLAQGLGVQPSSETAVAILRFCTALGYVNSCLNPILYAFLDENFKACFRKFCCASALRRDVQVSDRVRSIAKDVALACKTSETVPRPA

[2] = target: Voltage-gated inwardly rectifying potassium channel KCNH2 (Homo sapiens, UniProt Q12809)
Sequence of Voltage-gated inwardly rectifying potassium channel KCNH2 (Q12809 whole entry): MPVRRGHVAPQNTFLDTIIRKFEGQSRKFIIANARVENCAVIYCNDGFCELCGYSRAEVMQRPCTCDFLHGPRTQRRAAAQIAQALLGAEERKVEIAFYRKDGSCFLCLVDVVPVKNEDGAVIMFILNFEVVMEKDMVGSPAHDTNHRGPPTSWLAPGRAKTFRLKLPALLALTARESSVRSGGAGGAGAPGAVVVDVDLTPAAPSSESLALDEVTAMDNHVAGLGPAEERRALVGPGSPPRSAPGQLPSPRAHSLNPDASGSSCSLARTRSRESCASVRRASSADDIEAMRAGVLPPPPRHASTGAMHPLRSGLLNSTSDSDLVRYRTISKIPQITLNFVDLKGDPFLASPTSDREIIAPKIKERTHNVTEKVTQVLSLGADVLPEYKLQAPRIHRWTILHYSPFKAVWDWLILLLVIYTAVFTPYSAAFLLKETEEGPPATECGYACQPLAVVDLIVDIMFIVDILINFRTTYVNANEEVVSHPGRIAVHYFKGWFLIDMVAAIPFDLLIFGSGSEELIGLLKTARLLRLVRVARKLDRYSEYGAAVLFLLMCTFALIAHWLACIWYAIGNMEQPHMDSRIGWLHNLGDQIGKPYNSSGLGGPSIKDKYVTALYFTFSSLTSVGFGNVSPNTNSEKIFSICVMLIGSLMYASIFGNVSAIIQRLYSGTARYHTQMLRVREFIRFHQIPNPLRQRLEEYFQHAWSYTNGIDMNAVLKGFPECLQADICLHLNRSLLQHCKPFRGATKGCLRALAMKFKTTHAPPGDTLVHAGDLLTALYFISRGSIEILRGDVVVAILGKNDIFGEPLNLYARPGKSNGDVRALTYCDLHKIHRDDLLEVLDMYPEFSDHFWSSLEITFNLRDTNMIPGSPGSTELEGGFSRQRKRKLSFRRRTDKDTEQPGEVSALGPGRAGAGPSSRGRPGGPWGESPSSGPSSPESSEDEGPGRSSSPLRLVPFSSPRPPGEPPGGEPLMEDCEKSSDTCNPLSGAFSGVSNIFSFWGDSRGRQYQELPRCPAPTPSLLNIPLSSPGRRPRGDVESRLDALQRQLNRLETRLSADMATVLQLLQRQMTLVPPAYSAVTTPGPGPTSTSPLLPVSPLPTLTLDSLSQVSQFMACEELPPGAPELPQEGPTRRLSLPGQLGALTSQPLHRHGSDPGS

[3] = physchem; conditions: buffer, pH 7.4
[4] = test system: Canis familiaris; assay: Cardiovascular activity in anesthetized dog assessed as corrected QT interval at 1 mg/kg, iv dosed for 10 mins measured after 20 mins relative to baseline; assay type: functional, Canis lupus familiaris
Procedure, shortened: (§1)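 Isoflurane-anesthetized dogs (n = 1 or 3) given cumulative iv doses as saline solutions, each infused over 10 min; 2 and 7 mg/kg doses given 20 min after the prior administration. QTc measured at 0, 10 and 20 min after dosing, expressed as percent change from baseline for each dog. Peak plasma levels taken after each dose.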

[5] = test system: Canis familiaris; assay: Cardiovascular activity in anesthetized dog assessed as corrected QT interval at 2 mg/kg, iv dosed for 10 mins measured after 20 mins relative to baseline; assay type: functional, Canis lupus familiaris; procedure, shortened: as §1
[6] = test system: Canis familiaris; assay: Cardiovascular activity in anesthetized dog assessed as corrected QT interval at 7 mg/kg, iv dosed for 10 mins measured after 20 mins relative to baseline; assay type: functional, Canis lupus familiaris; procedure, shortened: as §1
[7] = target: T1, Nociceptin receptor; assay: Antagonist activity at human ORL1 expressed in CHO cells assessed as effect on nociceptin-induced GTPgammaS binding; assay type: functional, cell-based
[8] = Metabolic stability in rat hepatocyte after 30 mins; assay type: ADME, cell-based; conditions: rat hepatocytes, read-out: Stability
Procedure, shortened: (§2)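 Compound incubated 30 min with rat hepatocytes or cryopreserved human hepatocytes; percent parent remaining reported; rat as mean of duplicates, human as mean of three experiments.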

[9] = Metabolic stability in cryopreserved human hepatocyte after 30 mins; assay type: ADME, cell-based; conditions: cryopreserved human hepatocytes, read-out: Stability; procedure, shortened: as §2
[10] = Plasma clearance in Sprague-Dawley rat at 3 mg/kg, iv; assay type: ADME, organism-based; parameters: dose 3 mg/kg, route intravenous
Procedure, shortened: (§3)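 Fasted Sprague-Dawley rats (n = 3) given an intravenous solution in water at 3 or 0.65 mg/kg; plasma pharmacokinetic parameters from the IV arm.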

[11] = Half life in Sprague-Dawley rat at 3 mg/kg, iv; assay type: ADME, organism-based; parameters: dose 3 mg/kg, route intravenous; conditions: in vivo; procedure, shortened: as §3
[12] = AUC (0 to infinity) in Sprague-Dawley rat at 3 mg/kg, iv; assay type: ADME, organism-based; parameters: time infinity, dose 3 mg/kg, route intravenous; conditions: plasma
Procedure, shortened: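 Fasted Sprague-Dawley rats (n = 3) received a single intravenous dose. Plasma exposure was expressed as AUC from zero to infinity, in µM·h. The same study also yielded clearance, half-life and steady-state volume of distribution, with oral dosing run in parallel.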

[13] = Volume of distribution at steady state in Sprague-Dawley rat at 3 mg/kg, iv; assay type: ADME, organism-based; parameters: dose 3 mg/kg, route intravenous; conditions: in vivo, read-out: Vdss; procedure, shortened: as §3
[14] = Bioavailability in Sprague-Dawley rat at 10 mg/kg, iv; assay type: ADME, organism-based; conditions: in vivo, po, in the assay text read “po” for “iv”
Procedure, shortened: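 Fasted Sprague-Dawley rats (n = 3) dosed orally as a solution in water (10 or 3 mg/kg), with matching intravenous arms at 3 or 0.65 mg/kg; F from oral versus IV exposure.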

[15] = test system: Plasma; conditions: dog, in vivo, iv, 1 mg/kg, 20 min
[16] = in vivo; conditions: dog, plasma, iv, 1 mg/kg
[17] = in vivo; conditions: dog, plasma, iv, 2 mg/kg
[18] = in vivo; conditions: dog, plasma, iv, 7 mg/kg
[19] = physchem
[20] = test system: Mus musculus; assay: Inhibition of ORL1 agonist-induced hypolocomotion in mouse at 3 mg/kg, sc; assay type: functional, organism-based; parameters: dose 3 mg/kg

For `Cc1ccccc1[C@H]1CCN(C[C@@H]2Cc3cccnc3[C@@H](O)C2)C[C@@H]1O`, which Ki [1] is on record?
The Ki was 51 nM.

What about the IC50 [2] of the same compound?
The IC50 was > 50000 nM.

With `Cc1ccccc1C1CCN(C[C@@H]2CCc3cccnc3C(C)(O)C2)CC1` (stereo in doubt; form 2) as the compound, how does the Ki [1] read?
Its Ki is 17 nM.

What about the logD [3] of the same compound?
The logD was 2.9.

Which Ki [1] does the source give for `O[C@H]1C[C@H](CN2CCC(c3ccccc3)CC2)CCc2cccnc21` here?
Its Ki is 30 nM.

What about the IC50 [2] of the same compound?
Its IC50 is 11000 nM.

With `Cc1ccccc1[C@@H]1CCN(C[C@@H]2CCc3cccnc3[C@@H](O)C2)C[C@H]1CO` as the compound, how does the Activity [4] read?
The Activity was -0.1%.

And the Activity [5]?
Its Activity is 0.1%.

What about the Activity [6] of the same compound?
The Activity was 11.3%.

Which Ki [1] does the source give for `O[C@H]1C[C@H](CN2CCC(c3c(Cl)cccc3Cl)CC2)CCc2cccnc21` here?
Its Ki is 0.47 nM.

And the IC50 [7]?
Its IC50 is 1.6 nM.

And the IC50 [2]?
The IC50 was 940 nM.

And the logD [3]?
The logD was > 4.

Which results are given for `Cc1ccccc1[C@@H]1CCN(C[C@@H]2CCc3cccnc3[C@@H](O)C2)C[C@H]1O`?
Activity [4]: 0.2%; Activity [5]: 0.2%; Activity [6]: 2%; remaining at 0.5 h [8]: 6%; remaining at 0.5 h [9]: 62%; clearance [10]: 91 mL/min/kg; half-life [11]: 54 min; AUC(0-inf) [12]: 1.6 µM·h; Vd [13]: 6.3 L/kg; bioavailability [14]: 11%; PPB [15]: 62%; concentration at 20 min [16]: 2.26 µM; concentration at 20 min [17]: 4.9 µM; concentration at 20 min [18]: 17.9 µM; logD [3]: 2.2; pKa [19]: 7.8

Which Ki [1] does the source give for `O[C@H]1C[C@H](CN2CCC(c3ccccc3Cl)CC2)CCc2cccnc21` here?
The Ki was 1.1 nM.

And the IC50 [7]?
Its IC50 is 27 nM.

And the IC50 [2]?
The IC50 was 1500 nM.

With `Cc1ccccc1C1CCN(C[C@@H]2CCc3c(C)cccc3[C@@H](O)C2)CC1` (relative stereo) as the compound, how does the Activity [20] read?
Its Activity is “inactive”.
